The target in data set [1] is T1, C-C chemokine receptor type 5 (Homo sapiens, UniProt P51681). Description: Antagonist activity at human CCR5 expressed in CHO cells assessed as inhibition of MIP-1-alpha-stimulated calcium mobilization. In kind it is functional, cell-based. The method, boiled down:
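Cells expressing human CCR5 (hCCR5/CHO) were stimulated with MIP-1α, and the rise in intracellular calcium was measured. Potency is reported as an IC50 for inhibition of the calcium response.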

In data set [2] the target is T1, C-C chemokine receptor type 5. Description: Displacement of [125I]MIP1-alpha from human CCR5 expressed in CHO cells. In kind it is cell-based. In general terms: In a radioligand displacement assay an active substance lowers the binding of a labelled ligand.
Data set [3] deals with Human immunodeficiency virus. The data set is described as follows: Antiviral activity against HIV. In kind it is functional, organism-based. Conditions: Human immunodeficiency virus 1.
Data set [4] can be described thus: Aqueous solubility at pH 6.8. Type of data set: physicochemical.
The next data set addresses Cytochrome P450 3A4 (Homo sapiens, UniProt P08684). The data set is described as follows: Inhibition of CYP3A4. In kind it is ADME.
Data set [5] has as its system Human immunodeficiency virus 1. Description: Anti-infective activity against HIV1 BAL in MAGI CCR5+ cells. Conditions: Human immunodeficiency virus 1, BAL. Type of data set: functional, organism-based.
The nature of data set [6]: Bioavailability in rat. In kind it is ADME, organism-based. Conditions: in vivo.

A value given as a limit tells only on which side of the number the result lay.

T1 sequence (P51681 whole entry): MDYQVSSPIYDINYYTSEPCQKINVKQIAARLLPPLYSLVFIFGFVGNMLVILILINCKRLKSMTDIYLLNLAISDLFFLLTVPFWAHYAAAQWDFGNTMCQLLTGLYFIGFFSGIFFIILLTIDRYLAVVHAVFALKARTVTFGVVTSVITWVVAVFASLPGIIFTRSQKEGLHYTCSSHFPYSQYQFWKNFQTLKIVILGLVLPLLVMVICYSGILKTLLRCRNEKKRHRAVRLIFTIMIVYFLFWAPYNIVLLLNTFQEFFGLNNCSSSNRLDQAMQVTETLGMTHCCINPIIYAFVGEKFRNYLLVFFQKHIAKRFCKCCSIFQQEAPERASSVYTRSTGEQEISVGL
Sequence of Cytochrome P450 3A4 (P08684 whole entry): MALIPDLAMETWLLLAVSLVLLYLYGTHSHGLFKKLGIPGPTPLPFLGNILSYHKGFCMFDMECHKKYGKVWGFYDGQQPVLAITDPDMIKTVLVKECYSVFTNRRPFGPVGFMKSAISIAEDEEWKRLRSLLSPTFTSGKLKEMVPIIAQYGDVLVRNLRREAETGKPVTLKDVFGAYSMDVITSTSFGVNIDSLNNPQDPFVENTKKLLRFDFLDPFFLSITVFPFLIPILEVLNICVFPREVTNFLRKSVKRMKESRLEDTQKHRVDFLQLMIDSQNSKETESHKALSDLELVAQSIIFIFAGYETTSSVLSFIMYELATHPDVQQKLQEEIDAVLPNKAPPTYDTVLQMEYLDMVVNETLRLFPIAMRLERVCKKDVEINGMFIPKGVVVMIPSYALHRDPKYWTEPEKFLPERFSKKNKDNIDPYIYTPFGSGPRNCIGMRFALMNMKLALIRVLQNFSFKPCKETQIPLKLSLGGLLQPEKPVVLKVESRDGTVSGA

As usually defined, the IC50 is the concentration needed to halve the response being measured. Turning to `CCCCN1C(=O)C(CC(C)(C)O)NC(=O)C12CCN(Cc1ccc(Oc3ccccc3)cc1)CC2` (stereo not drawn), the IC50 in data set [1] came out at 79 nM; in data set [2], 28 nM.
Consider `CCCCN1C(=O)[C@@H](CC(C)C)NC(=O)C12CCN(Cc1ccc(Oc3ccccc3)cc1)CC2`, for which the IC50 amounted to 130 nM in data set [1] and 29 nM in data set [2].
One may read the solubility as how much of the substance goes into solution per volume. Higher therefore signals a readily soluble substance. `CCCCN1C(=O)C(CC2CCCCC2)NC(=O)C12CCN(Cc1ccc(Oc3ccccc3)cc1)CC2.Cl` (stereo not drawn): the IC50 was 28 nM in data set [1], 31 nM in data set [3], 9300 nM against Cytochrome P450 3A4 and 337 nM in data set [5]. In data set [4], this molecule showed a solubility below 0.2 µg/mL.
With `CCCCN1C(=O)[C@H]([C@H](O)C(C)C)NC(=O)C12CCN(Cc1ccc(Oc3ccccc3)cc1)CC2`, the results for the IC50 in data set [1] and in data set [2] were 400 nM and 68 nM, respectively.
As usually defined, the bioavailability is dose-corrected exposure relative to a reference, in per cent. For the molecule `CCCCN1C(=O)[C@@H]([C@H](O)C2CCCCC2)NC(=O)C12CCN(Cc1ccc(Oc3ccccc3)cc1)CC2.Cl`, the bioavailability in data set [6] was below 1%. Further, the results for the IC50 in data set [3] and in data set [5] were 0.6 nM and 6 nM, respectively. In data set [4], this molecule had a solubility of 2.7 µg/mL.
As a reminder, the IC90 is the concentration needed for an effect of 90%. High values mean weaker potency, low ones greater potency. As to `CCCCN1C(=O)C(CC(C)C)NC(=O)C12CCN(Cc1ccc(Oc3ccccc3)cc1)CC2.Cl` (stereo not drawn), the IC50 in data set [1] is 94 nM; in data set [2], 8.3 nM. Moreover, the bioavailability in data set [6] was 1.3%. This molecule returned a 90% effect concentration (IC90) in data set [3] of 676 nM.
On to `CCCCN1C(=O)[C@H](CC(C)C)NC(=O)C12CCN(Cc1ccc(Oc3ccccc3)cc1)CC2`, for which the IC50 came to 84 nM in data set [1] and 11 nM in data set [2].
The corresponding values for `CCCCN1C(=O)[C@@H]([C@@H](O)C(C)C)NC(=O)C12CCN(Cc1ccc(Oc3ccccc3)cc1)CC2` are 210 nM and 24 nM.
The corresponding values for `CCCCN1C(=O)[C@H]([C@@H](O)C(C)C)NC(=O)C12CCN(Cc1ccc(Oc3ccccc3)cc1)CC2` are 150 nM and 53 nM.
As to `CCCCN1C(=O)[C@@H]([C@H](O)C(C)C)NC(=O)C12CCN(Cc1ccc(Oc3ccccc3)cc1)CC2.Cl`, the IC50 in data set [1] is 33 nM; in data set [2], 3.5 nM. The same molecule showed a bioavailability in data set [6] below 1%.

(Values after ChEMBL document CHEMBL1146303, “Spirodiketopiperazine-based CCR5 antagonists: Lead optimization from biologically active metabolite” (Bioorg Med Chem Lett, 2007).)
